Test results from paper PMC3972320 (Kidney international, 2013).

Key:
OCT2 mRNA = OCT2 mRNA by qPCR in NRK cells transfected with human OCT2/V5; format: cell-based, rat; conditions: DSAL, NRK cells transfected with human OCT2/V5 and Klotho plasmid
human OCT2 [1] = format: cell-based
human OCT2 [2] = experiment: Cell surface; format: cell-based; conditions: DSAL, OCT2/V5-transfected CHO cells
[3] = 14C-TEA kinetic study in vivo; parameters: species or system mouse; conditions: single injection 10 μl/g BW
Outline: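 Male WT, Kl/+ and Tg-Kl mice (129sv background, 12–14 weeks, 30–40 g) got a single i.v. dose of 14C-tetraethylammonium (10 μl/g BW; 0.1 mCi/ml, specific activity 3.5 mCi/mmol). Blood and urine were sampled at 0, 30, 60 and 90 […] post injection, with radioactivity by liquid scintillation counting. AUC0-60 is given as mean ± SD of 3 experiments per genotype.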

NRK cells [4] = experiment: Oregon Green 488-labeled fluorescent cisplatin uptake by NRK cells; format: cell-based, rat
NRK cells [5] = experiment: TUNEL staining of apoptotic NRK cells; format: cell-based, rat
Outline: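 NRK rat renal epithelial cells on glass coverslips were serum-starved overnight after confluence. […] Cells were PFA-fixed and TUNEL-stained with DAPI counterstain, then imaged by confocal microscopy. TUNEL-positive/DAPI-positive cells were counted in 5 fields at 40X, across 4 independent experiments.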

[6] = tested on: organic cation transporter (OCT); experiment: 14C-TEA uptake by NRK cells; format: cell-based, rat; conditions: agent added after 14C-TEA
NRK cells [7] = experiment: LDH release from NRK cells on Transwell plates; format: cell-based, rat
human OCT2 [8] = target: T1, human OCT2 (Homo sapiens, UniProt O15244); format: cell-based; conditions: β-glucuronidase 100μg/ml, sialidase 0.1 IU/ml, cimetidine 0.1 mM, added 16 hours prior to assay
T1 sequence (O15244 1-555): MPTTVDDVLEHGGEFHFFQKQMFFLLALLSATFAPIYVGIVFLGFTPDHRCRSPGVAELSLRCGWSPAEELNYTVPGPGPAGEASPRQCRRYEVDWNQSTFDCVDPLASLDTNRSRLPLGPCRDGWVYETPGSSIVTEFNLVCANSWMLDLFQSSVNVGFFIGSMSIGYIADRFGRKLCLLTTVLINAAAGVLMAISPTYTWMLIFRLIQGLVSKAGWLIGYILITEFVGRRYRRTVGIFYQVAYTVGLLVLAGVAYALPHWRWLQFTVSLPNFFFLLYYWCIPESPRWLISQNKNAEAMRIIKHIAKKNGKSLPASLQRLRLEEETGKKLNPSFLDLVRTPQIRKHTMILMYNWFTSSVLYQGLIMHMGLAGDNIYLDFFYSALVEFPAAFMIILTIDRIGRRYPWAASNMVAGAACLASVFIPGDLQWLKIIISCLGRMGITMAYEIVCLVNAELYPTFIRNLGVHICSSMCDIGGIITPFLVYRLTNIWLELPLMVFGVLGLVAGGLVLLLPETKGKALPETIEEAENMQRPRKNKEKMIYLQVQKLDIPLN

patients = conditions: among patients with AKI; cited from earlier work

O=C(O)[C@@H](O)[C@H]1OC(=O)[C@H](O)[C@H]1O [DSAL, D-Saccharic acid 1,4-lactone]
effect on the reduction of rat oct2 mRNA induced by Klotho (OCT2 mRNA): did not abolish | OCT2 protein expression by immunocytochemistry (human OCT2 [1]; CHO cells transfected with OCT2/V5, β-glucuronidase 100μg/ml, DSAL 10 μM alone): had no effect | effect on the reduction of OCT2 protein by β-glucuronidase (human OCT2 [1]; DSAL 10 μM, CHO cells, immunocytochemistry and immunoblot): completely blocked | effect on Klotho-induced reduction of cell surface OCT2 (2 hours and 2 days) (human OCT2 [2]): blocked

CC[N+](CC)(CC)CC [^14C-TEA, ^14C-tetraethylammonium]
AUC0-60 of 14C-TEA, Blood 14C-TEA ([3]; Kl/+ mice): 4.13±0.12 (3) nmol/μl | AUC0-60 of 14C-TEA, Blood 14C-TEA ([3]; Tg-Kl mice): 2.22±0.12 (3) nmol/μl | AUC0-60 of 14C-TEA, Urine excretion rate 14C-TEA ([3]; Tg-Kl mice): 1.36±0.08 (3) pmol/mim | AUC0-60 of 14C-TEA, Blood 14C-TEA ([3]; WT mice): 2.68±0.18 (3) nmol/μl | AUC0-60 of 14C-TEA, Urine excretion rate 14C-TEA ([3]; WT mice): 2.08±0.08 (3) pmol/mim

CN/C(=N/CCSCc1nc[nH]c1C)NC#N [cimetidine]
fluorescent cisplatin uptake, agent added to apical side (NRK cells [4]; NRK cells, confocal imaging): not by either agent added to the apical side | fluorescent cisplatin uptake, agent added to basolateral side (NRK cells [4]; NRK cells, confocal imaging): blocked | cisplatin-triggered apoptosis (TUNEL), basolateral co-incubation of agent (NRK cells [5]; Klotho or cimetidine basolateral): rescued | inhibition of 14C-TEA uptake when 14C-TEA added to basolateral medium 20 minutes prior to agent [6]: inhibitory effect was absent | LDH release induced by basolateral cisplatin, agent added into apical side (NRK cells [7]; cisplatin 0.1 mM basolateral, Klotho 0.4 nM or cimetidine 0.1 mM apical): not cimetidine decreased LDH release | LDH release induced by basolateral cisplatin, basolateral co-incubation of agent (NRK cells [7]; cisplatin 0.1 mM, Klotho 0.4 nM or cimetidine 0.1 mM on basolateral side): significantly reduced LDH release | 14C-TEA uptake in OCT2-expressing CHO cells (human OCT2 [8]): reduced | OCT2 abundance in total cell membrane pool by immunoblot (human OCT2 [1]; CHO cells transfected with OCT2/V5, β-glucuronidase 100μg/ml, sialidase 0.1 IU/ml, cimetidine 0.1 mM): did not alter

N.N.[Cl][Pt][Cl] [cisplatin, cis-diammine-dichloroplatinum]
side of entry of Oregon Green 488-labeled cisplatin into NRK cells (NRK cells [4]; Transwell, apical or basolateral addition): entered NRK cells solely from the basolateral side | apoptosis (TUNEL) on cisplatin addition to basolateral medium (NRK cells [5]): triggers apoptosis | patients with AKI still having elevated SCr 15 days after treatment (patients): 50%
